Laboratory results as given in paper PMC7424198 (iScience, 2020).

Experiment: Thermal unfolding monitored by CD spectroscopy
Assay type: physicochemical
Conditions: 20 μM protein, 10 mM phosphate buffer pH 7.4, 2 °C intervals, 20 to 90 °C
Procedure, shortened: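 TM read as the transition point from the first derivative of the CD thermal unfolding curve. Reversibility was checked by comparing spectra recorded before and after heating. The 202 nm signal was followed during denaturation to look for an isodichroic point, which would indicate a two-state helix–unfolded transition. Spectra were recorded on 20 μM protein in 10 mM phosphate buffer.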

## aureocin A53
  transition midpoint (TM) of thermal unfolding: ~54 °C
